According to ChEMBL document CHEMBL5096187, “Efficient Synthesis and Bioevaluation of Novel Dual Tubulin/Histone Deacetylase 3 Inhibitors as Potential Anticancer Agents” (J Med Chem, 2021):
pIC50: −log10 of the molar value.

Assays:
B16-F10 [1] = test: Induction of apoptosis in mouse B16-F10 cells assessed as viable cells at 50 nM incubated for 48 hrs by Annexin V-FITC/PI analysis (reference value: 98.3 %); type: functional; details: read-out: Activity
Tubulin (Sus scrofa) = Tubulin (Sus scrofa) (UniProt P02554+P02550); test: Inhibition of pig brain tubulin polymerization at 10 uM measured after 20 mins by spectrometric method relative to control
Sequence of Tubulin (Sus scrofa) (P02550 whole entry, looked up): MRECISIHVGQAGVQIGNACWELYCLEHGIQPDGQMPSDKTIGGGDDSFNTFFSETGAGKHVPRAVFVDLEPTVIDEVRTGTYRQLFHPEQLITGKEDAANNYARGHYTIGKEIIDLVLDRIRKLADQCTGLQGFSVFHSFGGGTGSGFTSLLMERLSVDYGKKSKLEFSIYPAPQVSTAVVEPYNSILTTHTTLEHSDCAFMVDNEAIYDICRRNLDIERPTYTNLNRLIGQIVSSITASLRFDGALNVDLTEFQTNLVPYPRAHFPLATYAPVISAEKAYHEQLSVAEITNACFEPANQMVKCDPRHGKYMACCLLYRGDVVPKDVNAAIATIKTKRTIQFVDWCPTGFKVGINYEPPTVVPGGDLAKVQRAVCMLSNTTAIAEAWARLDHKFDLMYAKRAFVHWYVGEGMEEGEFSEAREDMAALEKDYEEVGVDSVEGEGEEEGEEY
Sequence of Tubulin (Sus scrofa) (P02554 whole entry, looked up): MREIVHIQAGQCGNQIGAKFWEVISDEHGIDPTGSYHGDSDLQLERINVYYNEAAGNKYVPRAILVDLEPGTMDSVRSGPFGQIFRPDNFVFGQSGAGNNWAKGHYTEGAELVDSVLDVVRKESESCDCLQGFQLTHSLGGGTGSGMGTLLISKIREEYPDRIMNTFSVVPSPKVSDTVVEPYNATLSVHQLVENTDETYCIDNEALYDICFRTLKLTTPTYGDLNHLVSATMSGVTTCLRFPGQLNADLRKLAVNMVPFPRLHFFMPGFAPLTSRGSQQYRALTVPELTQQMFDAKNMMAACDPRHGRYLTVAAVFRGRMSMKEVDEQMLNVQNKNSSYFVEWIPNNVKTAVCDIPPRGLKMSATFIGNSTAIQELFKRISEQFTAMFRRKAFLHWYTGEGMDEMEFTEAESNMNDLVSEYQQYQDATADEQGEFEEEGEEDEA
Procedure, shortened: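 Pig brain tubulin was purified by three assembly/disassembly cycles and then phosphocellulose chromatography. Compound at 10 μM in PEM buffer with 1 mM GTP and 5% glycerol at 37 °C. Polymerization followed at 340 nm; inhibition taken at 20 min versus vehicle control.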

A549 = test: Antiproliferative activity against human A549 cells assessed as inhibition of cell viability measured for 48 hrs by microplate reader based CCK-8 assay; type: functional; details: A549, 48 h
B16-F10 [2] = test: Induction of apoptosis in mouse B16-F10 cells assessed as necrotic cells at 50 nM incubated for 48 hrs by Annexin V-FITC/PI analysis (reference value: 0.012 %); type: functional
[3] = Antiproliferative activity against human YCC-11 cells assessed as inhibition of cell viability; type: functional, cell-based
[4] = Hepatotoxicity in C57BL/6 mouse assessed as effect on AST level in serum; type: toxicity
B16-F10 [5] = test: Induction of cell cycle arrest in mouse B16-F10 cells assessed as accumulation of cells in G2/M phase at 100 nM measured after 48 hrs by PI/RNaseA staining based flow cytometry analysis (Rvb= 5.76%); type: functional
B16-F10 [6] = test: Antiproliferative activity against mouse B16-F10 cells assessed as inhibition of cell viability measured for 48 hrs by microplate reader based MTT assay; type: functional; details: B16-F10, 48 h
Procedure, shortened: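 Cells grown in RPMI-1640 with 10% FBS and seeded at 5000 cells/well. After overnight attachment, compound was added in medium with 0.1% DMSO for 48 h at 37 °C. Read-out was MTT for HCT-116, B16-F10 and A549, and CCK-8 for Jurkat (0.5 mg/mL, 4 h), with absorbance at 570 nm. IC50 from nonlinear regression; at least three independent experiments.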

[7] = Cardiotoxicity in C57BL/6 mouse ssessed as effect on heart rate by ECG analysis; type: toxicity
Procedure, shortened: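 Mice aged 6–8 weeks dosed by intragastric gavage once daily for 14 days; ECG and heart rate recorded on a PowerLab system.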

[8] = Antiproliferative activity against human YCC3/7 cells assessed as inhibition of cell viability; type: functional, cell-based
B16-F10 [9] = test: Induction of apoptosis in mouse B16-F10 cells assessed as viable cells at 100 nM incubated for 48 hrs by Annexin V-FITC/PI analysis (reference value: 98.3 %); type: functional; details: read-out: Activity
B16-F10 [10] = test: Inhibition of cell migration in mouse B16-F10 cells assessed as reduction in wound area ratio measured at 25 nM incubated for 24 hrs by wound healing assay; type: functional; set-up: scale not given: the % may be the effect or the level left
Procedure, shortened: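 Confluent B16-F10 monolayers, seeded overnight, were scratched with a pipette tip and washed to remove debris. Cells were then treated, and phase-contrast images were taken at 0 and 24 h. Migration distance or wound area measured manually against DMSO control; n = 3.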

[11] = Toxicity in C57BL/6 mouse allografted with mouse B16-F10 cells assessed as morphological abnormalities in kidney at 10 mg/kg, ip administered for 14 days by H and E staining based analysis; type: organism-based; details: in vivo, 336 h, time 14 day
Procedure, shortened: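 C57BL/6 mice with subcutaneous B16-F10 allografts, n = 8 per group, given i.p. injections once daily for 14 days. Single agents at 10 mg/kg; combination at 5 + 5 mg/kg. Vehicle: ethanol/polyoxyethylene castor oil/saline 1.25:1.25:7.5. Liver and kidney fixed in 4% paraformaldehyde, paraffin-embedded, H&E stained and examined by microscopy.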

[12] = Toxicity in C57BL/6 mouse allografted with mouse B16-F10 cells assessed as body weight loss at 10 mg/kg, ip administered for 14 days; details: in vivo, 336 h
B16-F10 [13] = test: Upregulation of AC-H3 in mouse B16-F10 cells incubated for 12 hrs by Western blot analysis; type: functional, cell-based; details: dose 20-200 nM, DDE = dose-dependent effect
Procedure, shortened: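 B16-F10 cells (5 × 10⁵/well) treated 12 h with DMSO or compound, lysed in RIPA buffer. 30 μg protein separated by SDS-PAGE and blotted onto PVDF. Blocked 5% BSA 2 h, primary antibody overnight at 4 °C, secondary 1.5 h. Ac-H3 probed, with histone H3 and GAPDH as loading controls; band density quantified; three independent experiments.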

B16-F10 [14] = test: Induction of cell cycle arrest in mouse B16-F10 cells assessed as accumulation of cells in G2/M phase at 50 nM measured after 48 hrs by PI/RNaseA staining based flow cytometry analysis (Rvb= 5.76%); type: functional
Histone deacetylase 1 = Histone deacetylase 1 (Homo sapiens, UniProt Q13547); test: Inhibition of full length recombinant human HDAC1 (1 to 482 residues) expressed in Baculovirus system using Ac-Leu-Gly-Lys (Ac)-AMC as substrate pretreated for 5 mins followed by substrate addition and measured after 30 mins
Sequence of Histone deacetylase 1 (Q13547 whole entry, the tested form may be a part): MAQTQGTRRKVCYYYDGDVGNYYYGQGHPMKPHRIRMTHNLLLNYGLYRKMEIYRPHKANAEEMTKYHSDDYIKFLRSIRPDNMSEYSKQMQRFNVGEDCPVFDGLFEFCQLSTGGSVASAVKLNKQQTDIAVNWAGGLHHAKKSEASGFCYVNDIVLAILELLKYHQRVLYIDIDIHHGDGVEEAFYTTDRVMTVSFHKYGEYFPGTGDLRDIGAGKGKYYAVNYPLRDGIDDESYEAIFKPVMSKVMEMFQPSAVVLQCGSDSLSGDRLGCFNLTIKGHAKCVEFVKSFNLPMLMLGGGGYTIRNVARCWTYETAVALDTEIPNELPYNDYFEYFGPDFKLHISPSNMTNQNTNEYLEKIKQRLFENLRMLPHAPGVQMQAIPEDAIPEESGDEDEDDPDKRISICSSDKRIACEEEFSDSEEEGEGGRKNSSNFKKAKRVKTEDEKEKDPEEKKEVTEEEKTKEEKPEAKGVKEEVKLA

B16-F10 [15] = test: Induction of apoptosis in mouse B16-F10 cells assessed as late apoptotic cells at 50 nM incubated for 48 hrs by Annexin V-FITC/PI analysis (reference value: 1.68 %); type: functional
B16-F10 [16] = test: Antitumor activity against mouse B16-F10 cells allografted in C57BL/6 mouse assessed as tumor growth inhibition at 10 mg/kg, ip administered for 14 days; type: functional; details: B16-F10, 336 h, time 14 day, read-out: TGI
Procedure, shortened: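 C57BL/6 mice were inoculated subcutaneously with 3×10⁵ B16-F10 cells in PBS and randomized (n = 8). Drugs in ethanol/polyoxyethylene castor oil/saline (1.25:1.25:7.5) or vehicle alone were given i.p. once daily for 14 days. Mice were sacrificed at day 14 and tumors weighed; TGI(%) = [1 − Wt/Wv] × 100 using mean tumor weights.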

[17] = Hepatotoxicity in C57BL/6 mouse assessed as effect on ALB level in serum; type: toxicity
[18] = Nephrotoxicity in C57BL/6 mouse assessed as effect on creatinine level in serum; type: toxicity; details: in vivo
B16-F10 [19] = test: Induction of apoptosis in mouse B16-F10 cells assessed as early apoptotic cells at 50 nM incubated for 48 hrs by Annexin V-FITC/PI analysis (reference value: 1.68 %); type: functional
B16-F10 [20] = test: Induction of apoptosis in mouse B16-F10 cells assessed as necrotic cells at 100 nM incubated for 48 hrs by Annexin V-FITC/PI analysis (reference value: 0.012 %); type: functional
B16-F10 [21] = test: Induction of apoptosis in mouse B16-F10 cells assessed as necrotic cells at 25 nM incubated for 48 hrs by Annexin V-FITC/PI analysis (reference value: 0.012 %); type: functional
Tubulin = Tubulin (Sus scrofa, UniProt P02554+P02550); test: Inhibition of pig brain tubulin polymerization by spectrometric method
Procedure, shortened: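 Phosphocellulose-purified pig brain tubulin mixed with graded compound concentrations in PEM buffer (100 mM PIPES, 1 mM MgCl2, 1 mM EGTA) plus 1 mM GTP and 5% glycerol. Absorbance at 340 nm and 37 °C; plateau absorbance used to calculate IC50.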

Q: Which results are given for COc1cc(C(=O)c2csc(-c3ccc(NC(=O)CCCC(=O)Nc4ccccc4N)cc3)n2)cc(OC)c1OC?
A: viability at 0.05 µM (B16-F10 [1]): 58.9%; inhibition (Tubulin (Sus scrofa)): 70%; pIC50 (A549): 6.85; Activity (B16-F10 [2]): 1.9%; pIC50 [3]: 6.52; Activity [4]: Non-Toxic; Activity (B16-F10 [5]): 83.26%; pIC50 (B16-F10 [6]): 7.15; Activity [7]: Non-Toxic; pIC50 [8]: 6.25; viability at 0.1 µM (B16-F10 [9]): 31.6%; Activity (B16-F10 [10]): 27.32%; Activity [11]: Non-Toxic; Activity [12]: Non-Toxic; Activity (B16-F10 [13]): Dde; Activity (B16-F10 [14]): 66.32%; pIC50 (Histone deacetylase 1): 5.04; Activity (B16-F10 [15]): 32.3%; inhibition in vivo at 10 mg/kg (B16-F10 [16]): 70%; Activity [17]: Non-Toxic; Activity [18]: Non-Toxic; Activity (B16-F10 [19]): 7.09%; Activity (B16-F10 [20]): 1.29%; Activity (B16-F10 [21]): 0%; IC50 (Tubulin): 12200 nM
